According to ChEMBL document CHEMBL1149910, “2-(6-aryl-3(Z)-hexen-1,5-diynyl)anilines as a new class of potent antitubulin agents” (J Med Chem, 2008):
Active and inactive are the calls of the source. The rule behind the calls is not given here.

Columns and labels:
MDA-MB-231 [1] = assay: Cell cycle arrest in human MDA-MB-231 cells assessed as accumulation at sub-G1 phase at 3.6 uM after 24 hrs by flow cytometry; format: functional
MDA-MB-231 [2] = assay: Cell cycle arrest in human MDA-MB-231 cells assessed as accumulation of >4N cells at 36.0 uM after 24 hrs by flow cytometry; format: functional
MDA-MB-231 [3] = assay: Effect on microtubule depolymerization in human MDA-MB-231 cells assessed as disorganized microtubule cytoskeleton at 3.6 uM after 2 hrs relative to control; format: functional, cell-based
Method in brief: (§1)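 MDA-MB-231/ATCC cells grown on glass coverslips (1 × 10⁴ cells) for 24 h, then exposed to 3.6, 9, 18, 27 or 36 µM at 37 °C for 2 h. Fixed in 4% paraformaldehyde, permeabilized with Triton X-100, and immunostained for α-tubulin and ninein with DAPI counterstain. Interphase microtubule networks compared with untreated cells by confocal microscopy.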

MDA-MB-231 [4] = assay: Cell cycle arrest in human MDA-MB-231 cells assessed as accumulation of 2N cells at 3.6 uM after 72 hrs by flow cytometry; format: functional
SR = assay: Cytotoxicity against human SR cells; format: functional
Method in brief: (§2)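 Tested in the NCI in vitro antitumor screening protocol across a tumor cell line panel. GI₅₀ is the concentration producing a 50% reduction in cell growth.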

MDA-MB-231 [5] = assay: Cell cycle arrest in human MDA-MB-231 cells assessed as accumulation of >4N cells at 36.0 uM after 72 hrs by flow cytometry; format: functional
MDA-MB-231 [6] = assay: Effect on regrowth of depolymerized microtubule in human MDA-MB-231 cells after drug withdrawal; format: functional, cell-based; details: TDE = time-dependent effect
Method in brief: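 MDA-MB-231/ATCC cells on coverslips were treated at 36 µM in DMEM for 2 h at 37 °C, with nocodazole 20 µM and colchicine 5 µM as controls. Drug was then washed out with PBS and cells incubated in prewarmed DMEM at 37 °C. Cells were fixed at set time points and immunostained for α-tubulin and ninein with DAPI counterstain.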

OVCAR-5 = assay: Cytotoxicity against human OVCAR5 cells; format: functional; method in brief: as §2
UACC-62 = assay: Cytotoxicity against human UACC62 cells; format: functional
Method in brief: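 NCI in vitro antitumor screening protocol; GI50 taken as the concentration giving 50% reduction in cell growth.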

MDA-MB-231 [7] = assay: Cell cycle arrest in human MDA-MB-231 cells assessed as accumulation at sub-G1 phase at 27.0 uM after 72 hrs by flow cytometry; format: functional
MCF7 = assay: Cytotoxicity against human MCF7 cells; format: functional; method in brief: as §2
OVCAR-3 = assay: Cytotoxicity against human OVCAR-3 cells; format: functional; method in brief: as §2
LOX IMVI = assay: Cytotoxicity against human LOXIMVI cells; format: functional; method in brief: as §2
MDA-MB-231 [8] = assay: Cell cycle arrest in human MDA-MB-231 cells assessed as accumulation at sub-G1 phase at 9.0 uM after 72 hrs by flow cytometry; format: functional
RXF 393 = assay: Cytotoxicity against human RXF393 cells; format: functional; method in brief: as §2
[9] = Cytotoxicity against human […] cells; format: functional; method in brief: as §2
MDA-MB-231 [10] = assay: Cell cycle arrest in human MDA-MB-231 cells assessed as accumulation of 2N cells at 9.0 uM after 24 hrs by flow cytometry; format: functional
MDA-MB-231 [11] = assay: Cell cycle arrest in human MDA-MB-231 cells assessed as accumulation at sub-G1 phase at 18.0 uM after 72 hrs by flow cytometry; format: functional
PC-3 = assay: Cytotoxicity against human PC3 cells; format: functional; method in brief: as §2
MDA-MB-231 [12] = assay: Cell cycle arrest in human MDA-MB-231 cells assessed as accumulation of >4N cells at 18.0 uM after 72 hrs by flow cytometry; format: functional
MDA-MB-231 [13] = assay: Cell cycle arrest in human MDA-MB-231 cells assessed as accumulation of 2N cells at 18.0 uM after 24 hrs by flow cytometry; format: functional
NCI-H23 = assay: Cytotoxicity against human NCI-H23 cells; format: functional; method in brief: as §2
MDA-MB-231 [14] = assay: Cell cycle arrest in human MDA-MB-231 cells assessed as accumulation of 2N cells at 36.0 uM after 72 hrs by flow cytometry; format: functional
MDA-MB-231 [15] = assay: Cell cycle arrest in human MDA-MB-231 cells assessed as accumulation of 2N cells at 36.0 uM after 24 hrs by flow cytometry; format: functional
786-0 = assay: Cytotoxicity against human 786-0 cells; format: functional; method in brief: as §2
MDA-MB-231 [16] = assay: Cell cycle arrest in human MDA-MB-231 cells assessed as accumulation at sub-G1 phase at 18.0 uM after 24 hrs by flow cytometry; format: functional
MDA-MB-435 = assay: Cytotoxicity against human MDA-MB-435 cells; format: functional; method in brief: as §2
HCT-15 = assay: Cytotoxicity against human HCT15 cells; format: functional; method in brief: as §2
IGROV-1 = assay: Cytotoxicity against human IGROV1 cells; format: functional; method in brief: as §2
SF-268 = assay: Cytotoxicity against human SF268 cells; format: functional; method in brief: as §2
MDA-MB-231 [17] = assay: Effect on microtubule depolymerization in human MDA-MB-231 cells assessed as disorganized microtubule cytoskeleton at 9 uM after 2 hrs relative to control; format: functional, cell-based; method in brief: as §1
MDA-MB-231 [18] = assay: Cell cycle arrest in human MDA-MB-231 cells assessed as accumulation of 2N cells at 27.0 uM after 72 hrs by flow cytometry; format: functional
BT-549 = assay: Cytotoxicity against human BT549 cells; format: functional; method in brief: as §2
MOLT-4 = assay: Cytotoxicity against human MOLT4 cells; format: functional; method in brief: as §2
[19] = Inhibition of bovine tubulin polymerization; set-up: species or system Bos taurus
Method in brief: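 Purified bovine tubulin incubated at 37 °C in buffer containing 20% glycerol and 1 mM GTP, with test compound at 3.6–36 µM. Polymerization followed kinetically by the increase in fluorescence. Colchicine and paclitaxel served as controls.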

MDA-MB-231 [20] = assay: Cell cycle arrest in human MDA-MB-231 cells assessed as accumulation of >4N cells at 3.6 uM after 24 hrs by flow cytometry; format: functional
MDA-MB-231 [21] = assay: Cell cycle arrest in human MDA-MB-231 cells assessed as accumulation of 4N cells at 18.0 uM after 72 hrs by flow cytometry; format: functional
[22] = read-out: LC50 (the source's name)

What does the source list for `Nc1ccccc1C#C/C=C\C#Cc1ccccc1C(F)(F)F`?
Activity (MDA-MB-231 [1]): 23.6%; Activity (MDA-MB-231 [2]): 36.3%; Activity (MDA-MB-231 [3]): Active; Activity (MDA-MB-231 [4]): 23.3%; GI50 (SR): 0.247 µM; TGI (SR): 0.691 µM; CC50 (SR; [22]): > 100 µM; Activity (MDA-MB-231 [5]): 9.7%; Activity (MDA-MB-231 [6]): tde; GI50 (OVCAR-5): 1.35 µM; TGI (OVCAR-5): 7.02 µM; CC50 (OVCAR-5; [22]): 37.5 µM; TGI (UACC-62): 0.808 µM; GI50 (UACC-62; read-out: GI50): 0.261 µM; CC50 (UACC-62; [22]): 29 µM; GI50 (UACC-62; read-out: pGI50 (converted)): 0.251 µM; Activity (MDA-MB-231 [7]): 65.4%; GI50 (MCF7): 0.681 µM; TGI (MCF7): > 100 µM; CC50 (MCF7; [22]): > 100 µM; GI50 (OVCAR-3): 0.631 µM; GI50 (LOX IMVI): 0.499 µM; TGI (LOX IMVI): 10.5 µM; CC50 (LOX IMVI; [22]): 46.2 µM; Activity (MDA-MB-231 [8]): 53.9%; GI50 (RXF 393): 0.808 µM; TGI (RXF 393): 4.62 µM; CC50 (RXF 393; [22]): 30.5 µM; GI50 [9]: 0.746 µM; TGI [9]: > 100 µM; CC50 [9, 22]: > 100 µM; Activity (MDA-MB-231 [10]): 9.3%; Activity (MDA-MB-231 [11]): 62.5%; GI50 (PC-3): 2.35 µM; TGI (PC-3): 24.9 µM; CC50 (PC-3; [22]): 94.2 µM; Activity (MDA-MB-231 [12]): 13%; Activity (MDA-MB-231 [13]): 9.5%; GI50 (NCI-H23): 0.273 µM; TGI (NCI-H23): 1.89 µM; CC50 (NCI-H23; [22]): 47.8 µM; Activity (MDA-MB-231 [14]): 6.5%; Activity (MDA-MB-231 [15]): 10.4%; GI50 (786-0): 0.7 µM; TGI (786-0): 17.7 µM; CC50 (786-0; [22]): 67 µM; Activity (MDA-MB-231 [16]): 23.5%; GI50 (MDA-MB-435): 0.398 µM; GI50 (HCT-15): 1.26 µM; GI50 (IGROV-1): 0.349 µM; TGI (IGROV-1): 31.1 µM; CC50 (IGROV-1; [22]): > 100 µM; GI50 (SF-268): 0.65 µM; TGI (SF-268): 19.7 µM; CC50 (SF-268; [22]): 64.3 µM; Activity (MDA-MB-231 [17]): Active; Activity (MDA-MB-231 [18]): 6.8%; GI50 (BT-549): 0.699 µM; TGI (BT-549): 17.3 µM; CC50 (BT-549; [22]): 43.4 µM; GI50 (MOLT-4): > 100 µM; TGI (MOLT-4): > 100 µM; CC50 (MOLT-4; [22]): > 100 µM; IC50 [19]: 9 µM; Activity (MDA-MB-231 [20]): 31.3%; Activity (MDA-MB-231 [21]): 17.4%
